# Published values from different studies.
# Each line is one published result; the experiments were not run side by side. pIC50: −log10 of the molar value.
# Cell line: MDA-MB-468
# Effect on: cell growth or viability
SMILES,technique,time,pIC50
O=C(/C=C/c1ccccc1)c1ccccc1,resazurin,72 h,< 4.30
CN(C)c1ccc(/C=C/c2ccnc3ccc4ccccc4c23)cc1,MTT,,6.92
Cc1cc(NS(=O)(=O)c2ccc(NC(=O)COc3ccc(C(C)(C)c4ccccc4)cc3)cc2)nc(C)n1,MTT,72 h,4.46
Cc1ccc(S(=O)(=O)NN=Cc2cn(CCN3CCOCC3)c3ccccc23)cc1,MTT,48 h,4.39
Oc1ccc(N=Nc2ccccc2)c2ccccc12,MTT,,5.31
O=S(=O)(NN=Cc1cn(CCN2CCOCC2)c2ccccc12)c1ccc(F)cc1,MTT,48 h,4.82
Nc1nc(Nc2ccc(S(N)(=O)=O)cc2)sc1C(=O)c1cccc(F)c1,MTT,72 h,6.07
O=S(=O)(NN=Cc1cn(CCN2CCOCC2)c2ccccc12)c1ccccc1,MTT,48 h,4.33
Cc1ccccc1Sc1cc2ccccc2c2ccccc12,MTT,,4.54
O=C(CSc1nc2ccc(N=Cc3ccc(Sc4nnnn4-c4ccccc4)o3)cc2s1)N1CCOCC1,MTT,72 h,4.69
O=S(=O)(NN=Cc1cn(CCN2CCOCC2)c2ccccc12)c1ccc2ccccc2c1,MTT,48 h,4.27
COc1ccc(Br)cc1/C=C/C(=O)c1ccc(NC(C)=O)cc1,MTT,72 h,5.74
Nc1ccc2cc3[nH]c4cc(N)ccc4c3nc2c1,MTT,,6.96
CC(=O)Nc1nc(C)c(-c2csc(Nc3ccccc3)n2)s1,MTT,72 h,4.95
Cc1c2cccc(Sc3ccccc3)c2c2c3c(cccc13)[S+](c1ccccc1)C2 (centres unmarked),MTT,,6.15
O=S(=O)(NN=Cc1cn(CCN2CCOCC2)c2ccccc12)c1ccc(-c2ccccc2)cc1,MTT,48 h,4.50
COc1ccc(/C=C/C(=O)c2cc(Br)ccc(=O)c2O)cc1,MTT,48 h,5.20
COc1ccccc1N=Nc1c(O)ccc2ccccc12,MTT,,4.68
COc1cc(/C=C2\SC(=O)NC2=O)ccc1OCc1ccc(Cl)cc1Cl,MTT,72 h,4.19
O=S(=O)(NN=Cc1cn(CCN2CCOCC2)c2ccccc12)c1ccc(Cl)cc1,MTT,48 h,5.09
